Results as given in ChEMBL document CHEMBL1150393, “Evaluation of radiolabeled (hetero)aromatic analogues of N-(2-diethylaminoethyl)-4-iodobenzamide for imaging and targeted radionuclide therapy of melanoma” (J Med Chem, 2008).

What was measured:
Conditions in all cases: in vivo
[1] = Drug excretion in mouse B16-F0 cells bearing C57BL/6 mouse urine at 0.74 to 0.92 MBq, iv after 72 hrs; type: ADME, organism-based
In short: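 Urine was collected from two B16-F0 tumour-bearing C57BL6 mice for up to 72 h after iv tail-vein injection of the [¹²⁵I]-labelled compound (0.1 µmol). Samples were counted to give cumulative urinary excretion as %ID.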

Muscle tissue [2] = test: Biodistribution in muscle of C57BL/6 mouse bearing mouse B16-F0 cells at 0.74 to 0.92 MBq, iv after 6 hrs; type: ADME, organism-based
In short: (§1)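 Male C57BL6 mice with s.c. left-flank B16-F0 melanoma (5 × 10⁵ cells in PBS). Two mice per time point frozen in liquid nitrogen after CO₂ sacrifice. Eight 40 µm whole-body cryosections per mouse read by multiwire proportional counter. cpm/mm² converted to kBq/g and expressed as %ID/g.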

Spleen [3] = test: Biodistribution in spleen of C57BL/6 mouse bearing mouse B16-F0 cells at 0.74 to 0.92 MBq, iv after 6 hrs; type: ADME, organism-based
In short: (§2)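 [¹²⁵I]-labelled compound given iv by tail vein (0.1 µmol per mouse) to male C57BL6 mice bearing s.c. B16-F0 flank tumours (5 × 10⁵ cells in PBS). Two mice per time point were killed by CO₂, frozen in liquid nitrogen and cut into 40 µm cryosections, eight slices per mouse. Slice radioactivity was read on a multiwire proportional counter, converted to kBq/g and reported as %ID/g.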

Lung [4] = test: Biodistribution in lung of C57BL/6 mouse bearing mouse B16-F0 cells at 0.74 to 0.92 MBq, iv after 1 hr; type: ADME, organism-based; in short: as §1
Liver [5] = test: Biodistribution in liver of C57BL/6 mouse bearing mouse B16-F0 cells at 0.74 to 0.92 MBq, iv after 24 hrs; type: ADME, organism-based; in short: as §1
[6] = Ratio of drug level in tumor to liver of C57BL/6 mouse bearing mouse B16-F0 cells at 0.74 to 0.92 MBq, iv after 1 hr; type: ADME, organism-based
In short: (§3)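 Tumour and organ radioactive concentrations came from whole-body cryosection counting (40 µm slices, eight per mouse, two mice per time) after tail-vein injection of the [¹²⁵I]-labelled compound (0.1 µmol) into male C57BL6 mice bearing s.c. B16-F0 melanoma. Each value is the ratio of the tumour concentration to the organ concentration.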

[7] = Biodistribution in Stomach content of C57BL/6 mouse bearing mouse B16-F0 cells at 0.74 to 0.92 MBq, iv after 6 hrs; type: ADME, organism-based; in short: as §1
[8] = Biodistribution in tumor of C57BL/6 mouse bearing mouse B16-F0 cells at 0.74 to 0.92 MBq, iv after 6 hrs; type: ADME, organism-based, Neoplasm; in short: as §2
[9] = Biodistribution in tumor of C57BL/6 mouse bearing mouse B16-F0 cells at 0.74 to 0.92 MBq, iv after 3 hrs; type: ADME, organism-based, Neoplasm; in short: as §2
Liver [10] = test: Biodistribution in liver of C57BL/6 mouse bearing mouse B16-F0 cells at 0.74 to 0.92 MBq, iv after 6 hrs; type: ADME, organism-based; in short: as §1
Kidney = test: Biodistribution in kidney of C57BL/6 mouse bearing mouse B16-F0 cells at 0.74 to 0.92 MBq, iv after 6 hrs; type: ADME, organism-based; in short: as §1
[11] = Biodistribution in intestinal content of C57BL/6 mouse bearing mouse B16-F0 cells at 0.74 to 0.92 MBq, iv after 3 hrs; type: ADME, organism-based; in short: as §1
[12] = Biodistribution in Stomach content of C57BL/6 mouse bearing mouse B16-F0 cells at 0.74 to 0.92 MBq, iv after 3 hrs; type: ADME, organism-based; in short: as §1
Spleen [13] = test: Biodistribution in spleen of C57BL/6 mouse bearing mouse B16-F0 cells at 0.74 to 0.92 MBq, iv after 3 hrs; type: ADME, organism-based; in short: as §2
[14] = Biodistribution in uvea of C57BL/6 mouse bearing mouse B16-F0 cells at 0.74 to 0.92 MBq, iv after 6 hrs; type: ADME, organism-based, Uveal tract; in short: as §2
Muscle tissue [15] = test: Biodistribution in muscle of C57BL/6 mouse bearing mouse B16-F0 cells at 0.74 to 0.92 MBq, iv after 3 hrs; type: ADME, organism-based; in short: as §1
Blood [16] = test: Biodistribution in blood of C57BL/6 mouse bearing mouse B16-F0 cells at 0.74 to 0.92 MBq, iv after 3 hrs; type: ADME, organism-based; in short: as §1
Blood [17] = test: Biodistribution in blood of C57BL/6 mouse bearing mouse B16-F0 cells at 0.74 to 0.92 MBq, iv after 1 hr; type: ADME, organism-based; in short: as §1
[18] = Biodistribution in Stomach content of C57BL/6 mouse bearing mouse B16-F0 cells at 0.74 to 0.92 MBq, iv after 1 hr; type: ADME, organism-based; in short: as §1
[19] = Biodistribution in uvea of C57BL/6 mouse bearing mouse B16-F0 cells at 0.74 to 0.92 MBq, iv after 72 hrs; type: ADME, organism-based, Uveal tract; in short: as §2
[20] = Biodistribution in Stomach content of C57BL/6 mouse bearing mouse B16-F0 cells at 0.74 to 0.92 MBq, iv after 24 hrs; type: ADME, organism-based; in short: as §1
[21] = Biodistribution in tumor of C57BL/6 mouse bearing mouse B16-F0 cells at 0.74 to 0.92 MBq, iv after 24 hrs; type: ADME, organism-based, Neoplasm; in short: as §2
Pancreas = test: Biodistribution in pancreas of C57BL/6 mouse bearing mouse B16-F0 cells at 0.74 to 0.92 MBq, iv after 1 hr; type: ADME, organism-based; in short: as §1
[22] = Biodistribution in uvea of C57BL/6 mouse bearing mouse B16-F0 cells at 0.74 to 0.92 MBq, iv after 1 hr; type: ADME, organism-based, Uveal tract; in short: as §2
Liver [23] = test: Biodistribution in liver of C57BL/6 mouse bearing mouse B16-F0 cells at 0.74 to 0.92 MBq, iv after 3 hrs; type: ADME, organism-based; in short: as §1
[24] = Ratio of drug level in tumor to brain of C57BL/6 mouse bearing mouse B16-F0 cells at 0.74 to 0.92 MBq, iv after 3 hrs; type: ADME, organism-based; in short: as §3
Lung [25] = test: Biodistribution in lung of C57BL/6 mouse bearing mouse B16-F0 cells at 0.74 to 0.92 MBq, iv after 6 hrs; type: ADME, organism-based; in short: as §1
[26] = Ratio of drug level in tumor to liver of C57BL/6 mouse bearing mouse B16-F0 cells at 0.74 to 0.92 MBq, iv after 3 hrs; type: ADME, organism-based; in short: as §3
[27] = Ratio of drug level in tumor to liver of C57BL/6 mouse bearing mouse B16-F0 cells at 0.74 to 0.92 MBq, iv after 6 hrs; type: ADME, organism-based; in short: as §3
[28] = Ratio of drug level in tumor to lung of C57BL/6 mouse bearing mouse B16-F0 cells at 0.74 to 0.92 MBq, iv after 6 hrs; type: ADME, organism-based; in short: as §3
[29] = Ratio of drug level in tumor to liver of C57BL/6 mouse bearing mouse B16-F0 cells at 0.74 to 0.92 MBq, iv after 24 hrs; type: ADME, organism-based; in short: as §3
[30] = Ratio of drug level in tumor to brain of C57BL/6 mouse bearing mouse B16-F0 cells at 0.74 to 0.92 MBq, iv after 1 hr; type: ADME, organism-based; in short: as §3
Thyroid gland [31] = test: Biodistribution in thyroid of C57BL/6 mouse bearing mouse B16-F0 cells at 0.74 to 0.92 MBq, iv after 3 hrs; type: ADME, organism-based; in short: as §2
Thyroid gland [32] = test: Biodistribution in thyroid of C57BL/6 mouse bearing mouse B16-F0 cells at 0.74 to 0.92 MBq, iv after 6 hrs; type: ADME, organism-based; in short: as §2

CCN(CC)CCNC(=O)c1ccc2cc([125I])ccc2n1.Cl.Cl gave an Activity [1] of 80.7%, a Drug uptake (Muscle tissue [2]) of 0.95 % ID/g and a Drug uptake (Spleen [3]) of 7.6 % ID/g. For the same molecule, the Drug uptake (Lung [4]) was 9.41 % ID/g, the Drug uptake (Liver [5]) was 2.25 % ID/g and the Ratio [6] was 1.8. It also gave a Drug uptake [7] of 65.36 % ID/g, a Drug uptake [8] of 17.2 % ID/g and a Drug uptake [9] of 25.4 % ID/g. For the same molecule, the Drug uptake (Liver [10]) was 7.11 % ID/g, the Drug uptake (Kidney) was 7.6 % ID/g and the Drug uptake [11] was 20.65 % ID/g. For the same molecule, the Drug uptake [12] was 34.72 % ID/g, the Drug uptake (Spleen [13]) was 10.63 % ID/g and the Drug uptake [14] was 36.62 % ID/g. It also gave a Drug uptake (Muscle tissue [15]) of 1.14 % ID/g, a Drug uptake (Blood [16]) of 5.57 % ID/g and a Drug uptake (Blood [17]) of 7.01 % ID/g. The Drug uptake [18] was 48.03 % ID/g, the Drug uptake [19] was 18.3 % ID/g and the Drug uptake [20] was 2.33 % ID/g. For the same molecule, the Drug uptake [21] was 12.1 % ID/g, the Drug uptake (Pancreas) was 9.8 % ID/g and the Drug uptake [22] was 32.71 % ID/g. It also gave a Drug uptake (Liver [23]) of 8.89 % ID/g, a Ratio [24] of 30.54 and a Drug uptake (Lung [25]) of 5.32 % ID/g. The Ratio [26] was 2.85, the Ratio [27] was 2.42 and the Ratio [28] was 3.23. The Ratio [29] was 5.39 and the Ratio [30] was 10.02.

CCN(CC)CCNC(=O)c1cc2cc([125I])ccc2o1.Cl showed an Activity [1] of 21.4%, a Drug uptake (Muscle tissue [2]) of 0.19 % ID/g and a Drug uptake (Spleen [3]) of 11.34 % ID/g. The Drug uptake (Lung [4]) was 5.17 % ID/g, the Drug uptake (Liver [5]) was 0.45 % ID/g and the Ratio [6] was 1.36. It also gave a Drug uptake [7] of 10.06 % ID/g, a Drug uptake [8] of 7.8 % ID/g and a Drug uptake [9] of 7.5 % ID/g. For the same molecule, the Drug uptake (Liver [10]) was 1.77 % ID/g, the Drug uptake (Thyroid gland [31]) was 22.43 % ID/g and the Drug uptake (Kidney) was 1.82 % ID/g. It also gave a Drug uptake [11] of 138.09 % ID/g, a Drug uptake [12] of 16.07 % ID/g and a Drug uptake [14] of 13.91 % ID/g. For the same molecule, the Drug uptake (Thyroid gland [32]) was 40.63 % ID/g, the Drug uptake (Muscle tissue [15]) was 0.29 % ID/g and the Drug uptake (Blood [16]) was 1.91 % ID/g. For the same molecule, the Drug uptake (Blood [17]) was 3.57 % ID/g, the Drug uptake [18] was 17.09 % ID/g and the Drug uptake [19] was 10.11 % ID/g. It also gave a Drug uptake [20] of 1.61 % ID/g, a Drug uptake [21] of 5 % ID/g and a Drug uptake [22] of 28.64 % ID/g. The Drug uptake (Liver [23]) was 2.74 % ID/g, the Ratio [24] was 31.29 and the Drug uptake (Lung [25]) was 1.45 % ID/g. The Ratio [26] was 2.74, the Ratio [27] was 4.41 and the Ratio [28] was 13.3. It also gave a Ratio [29] of 11.2 and a Ratio [30] of 6.

CCN(CC)CCNC(=O)c1cc2cc([125I])ccc2[nH]1.Cl showed an Activity [1] of 21.5%, a Drug uptake (Muscle tissue [2]) of 0.31 % ID/g and a Drug uptake (Spleen [3]) of 1.68 % ID/g. For the same molecule, the Drug uptake (Lung [4]) was 14.41 % ID/g, the Drug uptake (Liver [5]) was 1.61 % ID/g and the Ratio [6] was 0.7. The Drug uptake [7] was 21.84 % ID/g, the Drug uptake [8] was 9.8 % ID/g and the Drug uptake [9] was 10.2 % ID/g. The Drug uptake (Liver [10]) was 3.63 % ID/g, the Drug uptake (Kidney) was 2.5 % ID/g and the Drug uptake [11] was 112.56 % ID/g. For the same molecule, the Drug uptake [12] was 18.52 % ID/g, the Drug uptake (Spleen [13]) was 2.79 % ID/g and the Drug uptake [14] was 13.2 % ID/g. It also gave a Drug uptake (Muscle tissue [15]) of 0.49 % ID/g, a Drug uptake (Blood [16]) of 0.79 % ID/g and a Drug uptake (Blood [17]) of 1.6 % ID/g. It also gave a Drug uptake [18] of 35.41 % ID/g, a Drug uptake [19] of 5.86 % ID/g and a Drug uptake [20] of 2.1 % ID/g. The Drug uptake [21] was 8.2 % ID/g, the Drug uptake (Pancreas) was 7.15 % ID/g and the Drug uptake [22] was 11.7 % ID/g. For the same molecule, the Drug uptake (Liver [23]) was 5.21 % ID/g, the Ratio [24] was 3.91 and the Drug uptake (Lung [25]) was 1.7 % ID/g. It also gave a Ratio [26] of 1.96, a Ratio [27] of 2.71 and a Ratio [28] of 5.79. It also gave a Ratio [29] of 5.07 and a Ratio [30] of 1.69.
